The results in this text go back to ChEMBL document CHEMBL1137631, “Artemisinin-resistant mutants of Toxoplasma gondii have altered calcium homeostasis” (Antimicrob Agents Chemother, 2007).

Assay type in all cases: functional, organism-based
The test system of assay [1] is Toxoplasma gondii. Briefly: Induction of […] MIC2 protein secretion in Toxoplasma gondii ATCC 50839 at 10 uM treated for 10 mins by Western blot. In short, it runs like this:
(§1)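 Freshly egressed parasites in DMEM/HEPES with 3% FBS, treated 10 min at 18°C (1% ethanol vehicle), then 2 min at 37°C to secrete, chilled, centrifuged at 400 × g. Supernatant and pellet resolved by 15% SDS-PAGE, Western blotted with rabbit anti-MIC2 (1:10,000) and anti-β-galactosidase (1:300) antibodies.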
A general note: A western blot detects proteins with antibodies after separation by electrophoresis.

Assay [2] concerns Toxoplasma gondii. As to the kind of experiment: Induction of […] MIC2 protein secretion in artemisinin-resistant Toxoplasma gondii KN200-1 at 10 uM treated for 10 mins by Western blot. In short, it runs like this:
as §1

For assay [3], the system named is Toxoplasma gondii. As to the kind of experiment: Induction of […] MIC2 protein secretion in artemisinin-resistant Toxoplasma gondii KN200-6 at 10 uM treated for 10 mins by Western blot. In short, it runs like this:
as §1

Assay [4] concerns Toxoplasma gondii. Briefly: Induction of […] MIC2 protein secretion in artemisinin-resistant Toxoplasma gondii STL500-10A at 10 uM treated for 10 mins by Western blot. In short, it runs like this:
as §1

The subject of assay [5] is Toxoplasma gondii. Briefly: Induction of […] MIC2 protein secretion in artemisinin-resistant Toxoplasma gondii A2.
Assay [6] concerns Toxoplasma gondii. Briefly: Increase in intracellular calcium level in Toxoplasma gondii ATCC 50839 at 1 uM by fura-2-AM dye based fluorimetric method. In outline: (§2)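 Freshly harvested tachyzoites loaded with 5.2 μM fura-2-AM in HEPES-buffered saline pH 7.4 plus 1.5% sucrose, 30 min at 26°C, washed; 2×10^7 cells/ml, room temperature, no extracellular calcium (1 mM EGTA). Excitation 340/380 nm, emission 510 nm; [Ca2+]i calibrated with Ca2+-EGTA buffers after background subtraction; three independent experiments.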
(In general: Calcium flux is commonly read through the fluorescence of an indicator in the cells.)

Assay [7] deals with Toxoplasma gondii. As to the kind of experiment: Increase in intracellular calcium level in artemisinin-resistant Toxoplasma gondii STL500-10A at 1 uM by fura-2-AM dye based fluorimetric method. In outline:
as §2

Assay [8] has as its system Toxoplasma gondii. As to the kind of experiment: Increase in intracellular calcium level in artemisinin-resistant Toxoplasma gondii STL500-10A at 1 uM by fura-2-AM dye based fluorimetric method in presence of extracellular calcium. In short, it runs like this:
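Freshly harvested tachyzoites loaded with 5.2 μM fura-2-AM in HEPES-buffered saline pH 7.4 plus 1.5% sucrose, 30 min at 26°C, washed; 2×10^7 cells/ml, room temperature, 1 mM extracellular CaCl2. 340/380 nm excitation ratio, 510 nm emission; [Ca2+]i calibrated with Ca2+-EGTA buffers; three independent experiments.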

Assay [9] has as its system Toxoplasma gondii. As to the kind of experiment: Increase in intracellular calcium level in artemisinin-resistant Toxoplasma gondii KN200-6 at 1 uM by fura-2-AM dye based fluorimetric method. In short, it runs like this:
as §2

The subject of assay [10] is Toxoplasma gondii. Briefly: Increase in intracellular calcium level in artemisinin-resistant Toxoplasma gondii KN200-1 at 1 uM by fura-2-AM dye based fluorimetric method. In outline: as §2
The test system of assay [11] is Toxoplasma gondii. As to the kind of experiment: Antiparasitic activity against artemisinin-resistant Toxoplasma gondii KN200-1 infected in HFF cells after 72 hrs by beta-galactosidase reporter gene assay. In outline:
(§3)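 Tachyzoites inoculated into HFF monolayers, quadruplicate wells per sample; compounds 10 nM to 100 μM for 3 days at 37°C. Monolayers lysed 10 min at 50°C (HEPES pH 8.0, Triton X-100, DTT), then phosphate buffer pH 7.3 added, chlorophenol red-β-D-galactopyranoside substrate, A570 read.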
(In general: In a reporter assay the amount or activity of a reporter protein is the signal.)

Assay [12] concerns Toxoplasma gondii. As to the kind of experiment: Antiparasitic activity against artemisinin-resistant Toxoplasma gondii KN200-6 infected in HFF cells after 72 hrs by beta-galactosidase reporter gene assay. In outline: as §3
Assay [13] concerns Toxoplasma gondii. As to the kind of experiment: Antiparasitic activity against artemisinin-resistant Toxoplasma gondii STL500-10A infected in HFF cells after 72 hrs by beta-galactosidase reporter gene assay. In short, it runs like this:
as §3

For assay [14], the system named is Toxoplasma gondii. As to the kind of experiment: Antiparasitic activity against Toxoplasma gondii ATCC 50839 infected in HFF cells after 72 hrs by beta-galactosidase reporter gene assay. In outline:
as §3

Assay [15] has as its system Toxoplasma gondii. Briefly: Increase in intracellular calcium level in Toxoplasma gondii ATCC 50839 at 20 uM by fura-2-AM dye based fluorimetric method. In outline: as §2
The subject of assay [16] is Toxoplasma gondii. Briefly: Increase in intracellular calcium level in artemisinin-resistant Toxoplasma gondii KN200-1 at 20 uM by fura-2-AM dye based fluorimetric method. In outline: as §2
In assay [17] the test system is Toxoplasma gondii. As to the kind of experiment: Increase in intracellular calcium level in artemisinin-resistant Toxoplasma gondii KN200-6 at 20 uM by fura-2-AM dye based fluorimetric method. In short, it runs like this: as §2
Assay [18] has as its system Toxoplasma gondii. As to the kind of experiment: Increase in intracellular calcium level in artemisinin-resistant Toxoplasma gondii STL500-10A at 20 uM by fura-2-AM dye based fluorimetric method. In outline: as §2
[19] abbreviates: Toxoplasma gondii, ATCC 50839, HFF, 72 h, read-out: EC50.
Where [20] appears, read: Toxoplasma gondii, KN200-1, HFF, 72 h, read-out: EC50.
Setting [21] is: Toxoplasma gondii, KN200-6, HFF, 72 h, read-out: EC50.
Setting [22] is: Toxoplasma gondii, STL500-10A, HFF, 72 h, read-out: EC50.

Calls of active or inactive are those of the source. No cut-off for these calls is given here.

`C/C=C(/C)C(=O)O[C@H]1C(C)=C2[C@H]([C@@H]1OC(=O)CCCCCCC)[C@@](C)(OC(C)=O)C[C@H](OC(=O)CCC)[C@@]1(O)[C@H]2OC(=O)[C@@]1(C)O`: the outcome with Toxoplasma gondii [1], in the assay on Toxoplasma gondii [2], in the assay on Toxoplasma gondii [3], with Toxoplasma gondii [4], in the assay on Toxoplasma gondii [5] and in the assay on Toxoplasma gondii [6] was Active. Further, the result with Toxoplasma gondii [7], in the assay with Toxoplasma gondii [8], with Toxoplasma gondii [9] and with Toxoplasma gondii [10] was Active.
`C[C@@H]1CC[C@H]2[C@H](C)CO[C@@H]3O[C@@]4(C)CC[C@@H]1[C@]32OO4` [9-EPI-10-DEOXOARTEMISININ]: the EC50 result with Toxoplasma gondii [11] (hff), in the assay with Toxoplasma gondii [12] (hff) and in the assay with Toxoplasma gondii [13] (hff) was “Active” in each case.
As for `C[C@H]1[C@H](N2CCS(=O)(=O)CC2)O[C@@H]2O[C@@]3(C)CC[C@H]4[C@H](C)CC[C@@H]1[C@@]24OO3` [ARTEMIFONE], in the assay on Toxoplasma gondii [14] (setting [19]), the EC50 came out at 0.03 µM.
In the case of `C[C@@H]1CC[C@H]2[C@@H](C)C(=O)O[C@@H]3O[C@@]4(C)CC[C@@H]1[C@]32OO4` [ARTEMISININ], the EC90 was found to be 1.24 µM in the assay with Toxoplasma gondii [14] (Toxoplasma gondii, ATCC 50839, HFF, 72 h); 6.85 µM with Toxoplasma gondii [11] (Toxoplasma gondii, KN200-1, HFF, 72 h); 8.55 µM in the assay on Toxoplasma gondii [12] (Toxoplasma gondii, KN200-6, HFF, 72 h); 4.77 µM with Toxoplasma gondii [13] (Toxoplasma gondii, STL500-10A, HFF, 72 h). In addition, the EC50 amounted to 0.8 µM in the assay with Toxoplasma gondii [14] (setting [19]), 1.73 µM in the assay on Toxoplasma gondii [11] (setting [20]), 1.51 µM with Toxoplasma gondii [12] (setting [21]) and 1.8 µM in the assay with Toxoplasma gondii [13] (setting [22]). Further, the result with Toxoplasma gondii [5] was inactive. The result in the assay on Toxoplasma gondii [15], in the assay with Toxoplasma gondii [16], in the assay on Toxoplasma gondii [17] and in the assay with Toxoplasma gondii [18] was Active.
For `C[C@@H]1CC[C@H]2[C@@H](C)C(=O)O[C@@H]3O[C@@]4(C)CC[C@@H]1[C@]32O4` [DEOXYARTEMISININ], the EC50 entry with Toxoplasma gondii [14] (hff), in the assay on Toxoplasma gondii [11] (hff), in the assay on Toxoplasma gondii [12] (hff) and in the assay with Toxoplasma gondii [13] (hff) was “Not Active” in each case.
`O=c1[nH]c(=O)n([C@H]2C[C@H](O)[C@@H](CO)O2)cc1F` [FLOXURIDINE]: the EC50 worked out at 0.91 µM with Toxoplasma gondii [14] (setting [19]), 1.13 µM in the assay on Toxoplasma gondii [11] (setting [20]), 1.19 µM in the assay on Toxoplasma gondii [12] (setting [21]) and 0.96 µM in the assay with Toxoplasma gondii [13] (setting [22]).
Taken in the same sequence, the figures for `CCc1nc(N)nc(N)c1-c1ccc(Cl)cc1` [PYRIMETHAMINE] were 0.21 µM, 0.29 µM, 0.27 µM and 0.24 µM.

Usually EC50 stands for the midpoint of the concentration-response curve. For orientation: EC90 means the concentration at which the effect reaches the 90% level. A lower EC90 goes with greater potency.
